MrgX1 antagonist = blocks BAM8-22 activation of human MrgX1 receptor; AID 588676; B-score at 10 µM; 1.3% of 310,000 active; MRGX1-HEK293 calcium flux, Fluo-4, BAM8-22 antagonism; hits give low values;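 active = calcium-response B-score plate-corrected more than 3 library SD below zero, starting fluorescence within 5 deviations, no agonist response on first addition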;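 also: peak minus trough fluorescence over baseline after final BAM8-22 challenge near maximal dose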
Target sequence (Q96LB2 whole entry, looked up): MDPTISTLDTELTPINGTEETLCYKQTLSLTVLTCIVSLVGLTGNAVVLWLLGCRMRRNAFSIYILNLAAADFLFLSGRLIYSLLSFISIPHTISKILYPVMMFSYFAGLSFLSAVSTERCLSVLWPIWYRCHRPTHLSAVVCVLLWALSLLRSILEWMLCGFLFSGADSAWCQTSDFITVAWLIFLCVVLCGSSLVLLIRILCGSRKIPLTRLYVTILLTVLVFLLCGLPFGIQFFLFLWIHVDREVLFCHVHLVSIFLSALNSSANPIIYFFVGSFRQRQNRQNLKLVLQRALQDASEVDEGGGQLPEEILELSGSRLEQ
RGS4 act = potentiators or activators of RGS4 | HEK293 M3R/inducible RGS4, carbachol calcium flux Fluo4; hits give low values | B-score at 10 µM | 0.92% of 310,000 active | AID 463111;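 active = B-score of the integrated calcium signal more than 4 SD below the library mean, with starting fluorescence not abnormally high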;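 also: negative B-score means reduced calcium response which marks RGS4 activation or potentiation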
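Assay system: HEK293 FlpIn-TREx cells, stable M3R, doxycycline-inducible RGS4 / Probe or stimulus: carbachol, ECmax concentration / Times: overnight RGS4 induction, 30 min dye load 37 °C, 20 min compound RT / Signal: kinetic calcium fluorescence imaging with Fluo4-AM dye, 2 µM / Measure: Agonist-evoked peak-minus-minimum fluorescence over baseline, integrated ratio, B score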
RGS4 inh = inhibitors of human RGS4; P49798; HEK293 M3R/RGS4 inducible, Fluo-4 calcium flux; hits give high values; triggered by carbachol at its EC20; B-score at 10 µM; 0.45% of 310,000 active;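 active = B-score, a plate-corrected calcium signal, over three deviations above library mean, with baseline fluorescence within five deviations of library mean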;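 also: RGS4 expression induced by doxycycline in cells with stable M3 receptor; B-score is computed from the integrated fluorescence ratio over baseline after carbachol; higher B-score means a larger calcium signal and so more RGS4 inhibition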
Target sequence (P49798 whole entry, looked up): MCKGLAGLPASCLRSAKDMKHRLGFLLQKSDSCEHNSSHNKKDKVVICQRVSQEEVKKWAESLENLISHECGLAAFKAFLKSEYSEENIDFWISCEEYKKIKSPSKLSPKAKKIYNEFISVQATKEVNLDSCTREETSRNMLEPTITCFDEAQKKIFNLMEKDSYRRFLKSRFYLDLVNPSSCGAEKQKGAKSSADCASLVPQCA
MrgX1 agonist = agonists of human MrgX1 receptor; 0.44% of 310,000 active; MrgX1-HEK293 cells, Fluo-4 calcium fluorescence, agonist mode; hits give high values; Q96LB2; B-score at 10 µM;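 active = calcium response B-score plate-corrected fluorescence ratio at least 3 library SD, with starting fluorescence B-score inside 5 SD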
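Test system: Stable human MrgX1 HEK293 cell line | Schedule: Overnight plating before 1 h dye loading | Read-out basis: Baseline-normalised fluorescence change ratio, B-scored | Detection: Kinetic calcium dye fluorescence, Fluo-4 NW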
MrgX1 PAM = human MrgX1 positive allosteric modulation, primary screen; MrgX1-HEK293, Fluo-4 calcium flux, FDSS; hits give high values; Q96LB2; B-score at 10 µM; 0.63% of 310,000 active;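 active = plate-corrected calcium response at least 3 library SD above typical, normal starting fluorescence, not activating the receptor alone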;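 also: compound read alongside a low EC10 to EC30 dose of BAM8-22 agonist; peak minus trough fluorescence over baseline measured at the second addition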
MrgX1 allo conf = confirmation of human MrgX1 receptor positive allosteric modulators; 13% of 1,200 active; MrgX1-HEK293, Fluo-4 calcium fluorescence, FDSS; activation (ratio percentage), % at 10 µM; shares compounds with MrgX1 PAM;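 active = ratio at least 3 SD above the weak peptide control, stable starting fluorescence, no direct agonism earlier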;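 also: compound followed by low BAM8-22 agonist challenge near EC20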
HEK293 Ca flux = counter-screen for MrgX1 antagonists: effect in parental HEK293 cells; shares compounds with MrgX1 antagonist; Fluo-4 calcium fluorescence, FDSS; fluorescence ratio F(max-min)/F0 at 10 µM; 2% of 4,000 active; AID 624111;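 active = duplicate-averaged calcium fluorescence ratio at least three times the standard deviation of buffer wells, a nonspecific response in parental cells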
HEK293 Ca counter = counter-screen for MrgX1 allosteric activators: effect in parental HEK293 cells; shares compounds with MrgX1 antagonist; parental HEK293 calcium flux, Fluo-4 fluorescence ratio; hits give high values; fluorescence ratio F(max-min)/F0 at 10 µM; 0.4% of 4,000 active;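 active = calcium fluorescence ratio, averaged over duplicates, at least 3 SD of the buffer-well ratio, meaning a nonspecific response in receptor-free cells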;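 also: untransfected parental HEK293 lacking MrgX1 used as counterscreen for MrgX1 allosteric activators; fluorescence change taken during the second addition on a kinetic imager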
HEK293 Ca cntr2 = counter-screen for MrgX1 activators: effect in parental HEK293 cells | fluorescence ratio F(max-min)/F0 at 10 µM | AID 624115 | 8.7% of 4,000 active | Fluo-4 calcium fluorescence (FDSS); hits give high values | shares compounds with MrgX1 antagonist;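 active = calcium fluorescence ratio at least three times the spread of buffer wells, meaning a non-specific response in parental cells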
Active calls of the source: *; i = inactive; . = no result shown. Most compounds without a hit are left out; they make up all but 3.5% or so of the library.

SMILES	MrgX1 antagonist	RGS4 act	RGS4 inh	MrgX1 agonist	MrgX1 PAM	MrgX1 allo conf	HEK293 Ca flux	HEK293 Ca counter	HEK293 Ca cntr2
CC(C)(C)c1ccc(O)c(/C=N\O)c1	i	i	i	i	38*	i	i	i	i
COc1ccccc1Cn1c(=S)[nH]c2cc(C(=O)NCC(OC)OC)ccc2c1=O	i	i	i	i	i	.	.	.	.
COc1ccc(/C=N/NC(=O)C(=O)N2CCCC2)cc1OC	i	i	i	i	i	.	.	.	.
c1ccc2c(CCNc3ncnc4nc[nH]c34)c[nH]c2c1	i	i	i	i	7*	9.4%*	i	i	i
Nc1ncnc2nc(N3CCN(C(=O)c4ccccc4)CC3)[nH]c12	i	i	i	i	17*	i	i	i	i
O=C(N/N=C/c1c[nH]c2ccccc12)c1ccc2c(c1)OCCO2	i	i	i	i	i	.	.	.	.
COc1ccc(CN(C)C(=O)c2oc3ccccc3c2CSC)cc1F	i	i	i	i	8*	i	i	i	i
CCc1nn2c(N)c(/C=C3\C=Nc4ccccc43)c(=O)nc2s1	i	i	i	i	6.8*	12%*	i	i	i
COC1Cc2ccccc2N(C(=O)N2CCN(CCO)CC2)c2ccccc21 (stereo not drawn)	i	i	i	i	16*	i	i	i	i
c1ccc(Cc2c[nH]c3ccccc23)cc1	i	i	i	i	6.6*	i	i	i	i
COc1ccc(Cl)cc1S(=O)(=O)N1CCN(c2ccc(F)cc2)CC1	i	i	i	i	17*	i	i	i	i
CCc1cccc(CC)c1NC(=S)Nc1cccc(Cl)c1Cl	i	i	i	i	25*	i	i	i	i
O=C(COc1ccccc1Cl)NCCC1=CCCCC1	i	i	i	i	18*	i	i	i	i
Cc1ccc(C)c(N2CCN(C(=O)C3CCN(c4nc(C)cc(C)n4)CC3)CC2)c1	i	i	i	i	i	.	.	.	.
CCNc1nc(Oc2ccc(OC)cc2)cc(C(F)(F)F)n1	i	i	i	i	10*	i	i	i	i
COc1cc(C(O)P(=O)(OCC(C)C)c2ccc(N(C)C)cc2)cc(OC)c1OC (stereo not drawn)	i	i	i	i	i	.	.	.	.
COc1ccc(NC(=O)COc2ccc3c(C)cc(=O)oc3c2)cc1S(=O)(=O)N1CCCCC1	i	i	i	i	i	.	.	.	.
C=C1C(=O)O[C@H]2C[C@]3(C)C([C@@H](OC(=O)/C(C)=C/C)[C@H]12)[C@](C)(O)CC[C@H]3O (stereo partly drawn)	i	i	i	i	i	.	.	.	.
CNC(=O)[C@H]1O[C@@H](n2cnc3c(NCc4cccc(I)c4)ncnc32)[C@H](O)[C@@H]1O	i	.	.	i	10*	i	i	i	i
O=C(COc1ccc2c(c1)OCO2)NC12CC3CC(CC(C3)C1)C2	i	i	i	i	11*	i	i	i	i
COc1ccc2[nH]c(=O)c(CN(Cc3nnnn3Cc3ccco3)C3CCCCC3)cc2c1	i	i	i	i	9.3*	i	i	i	i
N#Cc1c(N)c2ccccn2c1C(=O)c1ccc(Br)cc1	i	i	i	i	i	.	.	.	.
CC1CC1C(=O)OCC(=O)Nc1ccccc1Oc1ccccc1 (stereo not drawn)	i	i	i	i	12*	i	i	i	i
Cc1cc(C)nc(SCCn2c(N3CCCCC3)nc3c2c(=O)n(C)c(=O)n3C)n1	i	i	i	i	i	.	.	.	.
CCn1c(=O)c(C(=O)CN2CCN(S(=O)(=O)c3ccc(C)cc3C)CC2)c(N)n(Cc2ccccc2)c1=O	i	i	i	i	i	.	.	.	.
SMILES	MrgX1 antagonist	RGS4 act	RGS4 inh	MrgX1 agonist	MrgX1 PAM	MrgX1 allo conf	HEK293 Ca flux	HEK293 Ca counter	HEK293 Ca cntr2
CCN(CC)C(=O)Oc1ccnc2cc(Cl)ccc12	i	i	i	i	7.4*	i	i	i	i
COc1cccc(C(=O)/C=C/Nc2ccc(S(=O)(=O)Nc3cc(OC)nc(OC)n3)cc2)c1	i	i	i	i	20*	i	i	i	i
O=C(Nc1ccc(F)cc1F)c1ccco1	i	i	i	i	7.6*	i	i	i	i
OC(CCN1CCCCC1)(c1ccccc1)C1C[C@@H]2C=C[C@H]1C2 (stereo partly drawn)	i	.	.	i	6.5*	i	i	i	i
CCC1=NN2C(=N)/C(=C/c3ccc(OS(=O)(=O)c4ccccc4)c(OC)c3)C(=O)N=C2S1	i	i	i	i	i	.	.	.	.
O=C(/C=C/c1ccccc1Cl)c1ccc(O)cc1	i	i	i	i	i	.	.	.	.
Cc1cc(C)cc(-n2cc[nH]c2=S)c1	i	i	i	i	i	.	.	.	.
Cc1ccsc1/C=N/NC(=O)Cc1cccn1C	i	i	i	i	i	.	.	.	.
CCCCCCn1c(C(C)NC(=O)c2ccco2)nc2ccccc21 (stereo not drawn)	i	i	i	i	18*	i	i	i	i
Cc1ccc(S(=O)(=O)N2CCC(C(=O)NC3CC(C)(C)NC(C)(C)C3)CC2)cc1C	i	i	i	i	i	.	.	.	.
Cc1ccc(C(CC(=O)O)NC(=O)CN2C(=O)c3ccccc3C2=O)cc1 (stereo not drawn)	i	i	i	i	i	.	.	.	.
CCc1cccc(C)c1NC(=S)NCCc1c(C)[nH]c2ccc(C)cc12	i	i	i	i	i	.	.	.	.
Cc1c(Cl)cccc1NC(=S)NNS(=O)(=O)c1ccc([N+](=O)[O-])cc1	i	i	i	i	i	.	.	.	.
CC1CCN(C(=O)COc2ccc3ccccc3c2Br)CC1	i	i	i	i	6.5*	i	i	i	i
N#Cc1cc2c(cc1NC(=O)CCn1cnnn1)OCO2	i	i	i	i	i	.	.	.	.
COc1ccc(CNc2ccc(C)cc2)cc1Br	i	i	i	i	i	.	.	.	.
O=[N+]([O-])c1ccccc1/C=C/C=N/Nc1ccc(S(=O)(=O)Nc2ccc(Cl)cc2)cc1[N+](=O)[O-]	i	i	i	i	i	.	.	.	.
O=C(NCCc1c[nH]c2ccccc12)c1ccc(F)cc1F	i	i	i	i	i	.	.	.	.

High-throughput results (PubChem)
